Activity calls are given as the source filed them. No cut-off for these calls is given here.
Assays:
Homo sapiens [1] = organism: Homo sapiens; assay: Induction of microtubule depolymerization in human PC3 interphase cells at 2 uM after 24 hrs by DAPI staining-based immunofluorescence microscopic analysis; type: cell-based
In short: (§1)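 PC-3 cells grown on chamber slides 36 h, then treated 24 h (test agents 2, 5 or 10 μM; reference agents 200 nM); fixed in 4% paraformaldehyde, permeabilized with 0.5% Triton X-100, stained with anti-α-tubulin monoclonal plus FITC secondary and DAPI for nuclei; spindle and microtubule morphology by fluorescence microscopy.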

HEK-293T [2] = assay: Inhibition of TNF-alpha induced NF-kapppaB activation in HEK293T cells at 1.25 uM incubated 1 hr prior to TNF-alpha addition measured after 18 hrs by luciferase reporter gene assay; type: cell-based; conditions: Homo sapiens
In short: (§2)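 HEK 293T cells transiently transfected 12 h with pNFκB-luc and pRL-TK, pretreated 1 h with compound (0.31–2.50 μM) or DMSO, then stimulated with TNF-α 25 ng/mL for 18 h; firefly and Renilla luciferase read by dual-luciferase assay. Data from one of three independent experiments.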

HCT-116 [3] = assay: Cell cycle arrest in human HCT116 cells assessed as accumulation at S phase at 2 uM after 12 hrs by propidium iodide staining-based FACS analysis (reference value: 20.48 to 23.62 %); type: functional
HCT-116 [4] = assay: Induction of apoptosis in human HCT116 cells at 1 uM after 24 hrs by AnnexinV-FITC/PI staining-based flow cytometry; type: functional
HCT-116 [5] = assay: Cell cycle arrest in human HCT116 cells assessed as accumulation at G2/M phase at 1 uM after 12 hrs by propidium iodide staining-based FACS analysis (reference value: 20.40 to 22.32 %); type: functional
HCT-116 [6] = assay: Induction of apoptosis in human HCT116 cells assessed as late apoptotic cells at 1 uM after 24 hrs by AnnexinV-FITC/PI staining-based flow cytometry (reference value: 2.53 %); type: functional
T47D = assay: Cytotoxicity against human T47D cells; type: functional
In short: (§3)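 NCI-60 human tumor cell line screen run by standard NCI protocol: single-dose prescreen at 10 μM, then multi-dose testing of compounds giving over 50% growth inhibition; GI50 = concentration for 50% growth inhibition.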

HCT-116 [7] = assay: Induction of apoptosis in human HCT116 cells assessed as early apoptotic cells at 2 uM after 24 hrs by AnnexinV-FITC/PI staining-based flow cytometry (reference value: 2.17 %); type: functional
RXF 393 = assay: Cytotoxicity against human RXF393 cells; type: functional; in short: as §3
HCT-116 [8] = assay: Induction of apoptosis in human HCT116 cells at 2 uM after 24 hrs by AnnexinV-FITC/PI staining-based flow cytometry; type: functional
NCI-H322M = assay: Cytotoxicity against human NCI-H322M cells; type: functional; in short: as §3
HCT-116 [9] = assay: Cell cycle arrest in human HCT116 cells assessed as accumulation at G0/G1 phase at 2 uM after 12 hrs by propidium iodide staining-based FACS analysis (reference value: 54.63 to 55.88 %); type: functional
HCT-116 [10] = assay: Cell cycle arrest in human HCT116 cells assessed as accumulation at G2/M phase after 12 hrs by propidium iodide staining-based FACS analysis; type: functional
HCT-116 [11] = assay: Induction of apoptosis in human HCT116 cells after 24 hrs by AnnexinV-FITC/PI staining-based flow cytometry; type: functional, cell-based
DU-145 = assay: Cytotoxicity against human DU145 cells; type: functional; in short: as §3
SNB-19 = assay: Cytotoxicity against human SNB19 cells; type: functional; in short: as §3
OVCAR-3 = assay: Cytotoxicity against human OVCAR3 cells; type: functional; in short: as §3
HEK-293T [12] = assay: Inhibition of TNF-alpha induced NF-kapppaB activation in HEK293T cells at 0.31 uM incubated 1 hr prior to TNF-alpha addition measured after 18 hrs by luciferase reporter gene assay; type: cell-based; conditions: Homo sapiens; in short: as §2
HCT-116 [13] = assay: Induction of apoptosis in human HCT116 cells assessed as late apoptotic cells at 2 uM after 24 hrs by AnnexinV-FITC/PI staining-based flow cytometry (reference value: 2.53 %); type: functional
Homo sapiens [14] = organism: Homo sapiens; assay: Induction of microtubule depolymerization in human PC3 mitotic cells assessed as abnormal spindles at 2 uM after 24 hrs by DAPI staining-based immunofluorescence microscopic analysis; type: cell-based; in short: as §1
LOX IMVI = assay: Cytotoxicity against human LOXIMVI cells; type: functional
Tubulin (Homo sapiens) = Tubulin (Homo sapiens) (UniProt P68371+Q9H4B7+P0DPH7+P68366+Q13509+Q71U36+P04350+Q3ZCM7+P07437+P68363+Q9BQE3+Q6PEY2+Q13885+Q9BVA1+Q9BUF5); assay: Inhibition of tubulin (unknown origin) polymerization assessed as destabilization of microtubule at 15 uM by fluorescence assay; type: protein-complex assay
In short: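 Cell-free tubulin polymerization kit; tubulin mixed with DMSO control, 500 μM CaCl2, 3 μM paclitaxel or test compounds at 15 or 30 μM; polymerization followed kinetically by fluorescence, excitation 340 nm, emission 420 nm, in a temperature-regulated fluorimeter. Three independent experiments in triplicate.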

MOLT-4 = assay: Cytotoxicity against human MOLT4 cells; type: functional; in short: as §3
HCT-116 [15] = assay: Cytotoxicity against human HCT116 cells; type: functional; in short: as §3
HEK-293T [16] = assay: Inhibition of TNF-alpha induced NF-kapppaB activation in HEK293T cells at 0.62 uM incubated 1 hr prior to TNF-alpha addition measured after 18 hrs by luciferase reporter gene assay; type: cell-based; conditions: Homo sapiens; in short: as §2
HEK-293T [17] = assay: Inhibition of TNF-alpha induced NF-kapppaB activation in HEK293T cells incubated 1 hr prior to TNF-alpha addition measured after 18 hrs by luciferase reporter gene assay; type: cell-based; conditions: Homo sapiens; in short: as §2
HCT-116 [18] = assay: Cell cycle arrest in human HCT116 cells assessed as reduction in G0/G1 phase after 12 hrs by propidium iodide staining-based FACS analysis; type: functional
HCT-116 [19] = assay: Induction of apoptosis in human HCT116 cells assessed as early apoptotic cells at 1 uM after 24 hrs by AnnexinV-FITC/PI staining-based flow cytometry (reference value: 2.17 %); type: functional
HCT-116 [20] = assay: Cell cycle arrest in human HCT116 cells assessed as accumulation at S phase at 1 uM after 12 hrs by propidium iodide staining-based FACS analysis (reference value: 20.48 to 23.62 %); type: functional
HCT-116 [21] = assay: Cell cycle arrest in human HCT116 cells assessed as accumulation at G0/G1 phase at 1 uM after 12 hrs by propidium iodide staining-based FACS analysis (reference value: 54.63 to 55.88 %); type: functional
HEK-293T [22] = assay: Inhibition of TNF-alpha induced NF-kapppaB activation in HEK293T cells at 1.25 to 5 uM incubated 1 hr prior to TNF-alpha addition measured after 18 hrs by luciferase reporter gene assay; type: cell-based; conditions: Homo sapiens
Homo sapiens [23] = organism: Homo sapiens; assay: Induction of microtubule depolymerization in human PC3 mitotic cells assessed as abnormal spindles at 5 uM after 24 hrs by DAPI staining-based immunofluorescence microscopic analysis; type: cell-based; in short: as §1
HEK-293T [24] = assay: Inhibition of TNF-alpha induced NF-kapppaB activation in HEK293T cells at 2.50 uM incubated 1 hr prior to TNF-alpha addition measured after 18 hrs by luciferase reporter gene assay; type: cell-based; conditions: Homo sapiens; in short: as §2
Homo sapiens [25] = organism: Homo sapiens; assay: Induction of microtubule depolymerization in human PC3 interphase cells at 5 uM after 24 hrs by DAPI staining-based immunofluorescence microscopic analysis; type: cell-based; in short: as §1

Row | SMILES | inhibition (HEK-293T [2]) [%] | Activity (HCT-116 [3]) [%] | Activity (HCT-116 [4]) [%] | Activity (HCT-116 [5]) [%] | Activity (HCT-116 [6]) [%] | GI50 (T47D) [µM] | Activity (HCT-116 [7]) [%] | GI50 (RXF 393) [µM] | Activity (HCT-116 [8]) [%] | GI50 (NCI-H322M) [µM] | Activity (HCT-116 [9]) [%] | Activity (HCT-116 [10]) | Activity (HCT-116 [11]) | GI50 (DU-145) [µM] | GI50 (SNB-19) [µM] | GI50 (OVCAR-3) [µM] | Activity (HCT-116 [13]) [%] | GI50 (LOX IMVI) [µM] | GI50 (MOLT-4) [µM] | GI50 (HCT-116 [15]) [µM] | also measured
1 | C=C1C(=O)C[C@H](OC(C)=O)[C@@]2(C)[C@@H](OC(C)=O)[C@H](OC(=O)c3ccccc3)C3=C(C)[C@@H](OC(=O)[C@H](O)[C@@H](NC(=O)c4ccccc4)c4ccccc4)C[C@@]3(C(C)(C)O)[C@@H](OC(C)=O)[C@H]12 | 37 | 18.27 | 8.54 | 29.81 | 2.82 | 1.86 | 5.87 | 1.29 | 20.36 | 18.5 | 44.75 | Dose-dependent effect | Dose-dependent effect | 1.59 | 33.7 | 1.72 | 14 | 1.86 | 0.65 | 1.28 | Activity (Homo sapiens [1]): Active; inhibition (HEK-293T [12]): 14%; Activity (Homo sapiens [14]): Active; inhibition (Tubulin (Homo sapiens)): Active; inhibition (HEK-293T [16]): 27%; inhibition (HEK-293T [17]): Dose-dependent effect; Activity (HCT-116 [18]): Dose-dependent effect; Activity (HCT-116 [19]): 2.11%; Activity (HCT-116 [20]): 14.39%; Activity (HCT-116 [21]): 55.02%
2 | C=C1C(=O)O[C@@H]2C3O[C@]3(C)CC/C=C(\C)CC[C@@H]12 (some centres undefined) |  |  |  |  |  |  |  | 12.6 |  | 19.9 |  |  |  |  | 63.1 | 19.9 |  |  | 15.8 | 10 | inhibition (HEK-293T [22]): Active
3 | C=C1C(=O)C[C@H](OC(C)=O)[C@@]2(C)[C@@H](OC(C)=O)[C@H](OC(=O)c3ccccc3)C3=C(C)[C@@H](OC(=O)[C@H](O)[C@@H](NC(=O)OC(C)(C)C)c4ccccc4)C[C@@]3(C(C)(C)O)[C@@H](OC(C)=O)[C@H]12 | 12 | 16.39 | 4.93 | 26.14 | 5.24 | 1.88 | 5.72 | 1.33 | 19.87 | 18.8 | 50.3 | Dose-dependent effect | Dose-dependent effect | 1.89 | 27.5 | 1.69 | 14.64 | 1.7 |  | 1.12 | Activity (Homo sapiens [23]): Active; inhibition (HEK-293T [24]): 28%; inhibition (Tubulin (Homo sapiens)): Active; Activity (Homo sapiens [25]): Active; inhibition (HEK-293T [16]): 9%; inhibition (HEK-293T [17]): Dose-dependent effect; Activity (HCT-116 [18]): Dose-dependent effect; Activity (HCT-116 [19]): 3.3%; Activity (HCT-116 [20]): 20.48%; Activity (HCT-116 [21]): 51.25%
4 | C=C1C(=O)C=C[C@@]2(C)[C@@H](OC(C)=O)[C@H](OC(=O)c3ccccc3)C3=C(C)[C@@H](OC(=O)[C@H](O)[C@@H](NC(=O)OC(C)(C)C)c4ccccc4)C[C@@]3(C(C)(C)O)[C@@H](OC(C)=O)[C@H]12 |  |  |  |  |  | 4.78 |  | 2.08 |  | 24.6 |  |  |  | 6.05 | > 100 | 3.19 |  | 2.2 | 3.78 | 1.87 | 
5 | C=C1C(=O)C=C[C@@]2(C)[C@@H](OC(C)=O)[C@H](OC(=O)c3ccccc3)C3=C(C)[C@@H](OC(=O)[C@H](O)[C@@H](NC(=O)c4ccccc4)c4ccccc4)C[C@@]3(C(C)(C)O)[C@@H](OC(C)=O)[C@H]12 |  |  |  |  |  | 1.7 |  | 0.52 |  | 4.69 |  |  |  | 1.66 | 15.3 | 1.33 |  | 1.57 | 2.48 | 0.77 | 

— ChEMBL document CHEMBL2385032, “Dual-functional abeo-taxane derivatives destabilizing microtubule equilibrium and inhibiting NF-κB activation” (2013)
